This is an account of results in ChEMBL document CHEMBL1138222, “9-Benzylidene-naphtho[2,3-b]thiophen-4-ones as novel antimicrotubule agents-synthesis, antiproliferative activity, and inhibition of tubulin polymerization” (J Med Chem, 2006).

The source made the active and inactive calls. The calls are words filed in the database; no cut-off is given here.

Assay [1] can be described thus: Cell cycle arrest in KB/HeLa cells by accumulation at S phase at 100 nM. In kind it is functional, cell-based. The note with it: Homo sapiens. The method, boiled down: (§1)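 Subconfluent KB/HeLa cells were treated with a concentration series for 24 h at 37 °C, then detached and fixed in 70% ethanol. DNA was stained with propidium iodide alongside RNase digestion and measured by flow cytometry. Phase fractions came from cell-cycle modelling software, and IC50 from nonlinear regression.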

A short description of assay [2]: Cell cycle arrest in KB/HeLa cells by accumulation at G2/M phase. In kind it is functional, cell-based. Conditions: Homo sapiens. The method in brief:
as §1

The nature of assay [3]: Cell cycle arrest in KB/HeLa cells by accumulation at G2/M phase at 31.6 nM. In kind it is functional, cell-based. Conditions: Homo sapiens. The method in brief: as §1
A short description of assay [4]: Cell cycle arrest in KB/HeLa cells by accumulation at G2/M phase at 0.1 nM. Format: functional, cell-based. The note with it: Homo sapiens. The method, boiled down: as §1
A short description of assay [5]: Cell cycle arrest in KB/HeLa cells by accumulation at S phase at 316 nM. In kind it is functional, cell-based. The note with it: Homo sapiens. The method in brief: as §1
A short description of assay [6]: Cell cycle arrest in KB/HeLa cells by accumulation at G1 phase at 31.6 nM. In kind it is functional, cell-based. Conditions: Homo sapiens. The method in brief:
as §1

The nature of assay [7]: Cell cycle arrest in KB/HeLa cells by accumulation at S phase at 3.16 nM. In kind it is functional, cell-based. The note with it: Homo sapiens. The method, boiled down: as §1
The nature of assay [8]: Cell cycle arrest in KB/HeLa cells by accumulation at G2/M phase at 100 nM. In kind it is functional, cell-based. Conditions: Homo sapiens. The method in brief: as §1
A short description of assay [9]: Cell cycle arrest in KB/HeLa cells by accumulation at G1 phase at 3.16 nM. Format: functional, cell-based. The note with it: Homo sapiens. The method, boiled down: as §1
The nature of assay [10]: Cell cycle arrest in KB/HeLa cells by accumulation at G1 phase at 1 nM. In kind it is functional, cell-based. Conditions: Homo sapiens. The method, boiled down: as §1
Assay [11] can be described thus: Cell cycle arrest in KB/HeLa cells by accumulation at G1 phase at 0.3 nM. Format: functional, cell-based. Conditions: Homo sapiens. The method in brief:
as §1

Assay [12] in a line: Cell cycle arrest in KB/HeLa cells by accumulation at G2/M phase at 10 nM. In kind it is functional, cell-based. The note with it: Homo sapiens. The method in brief:
as §1

Assay [13] is described as follows: Cell cycle arrest in KB/HeLa cells by accumulation at G1 phase at 316 nM. Format: functional, cell-based. Conditions: Homo sapiens. The method in brief: as §1
Assay [14] can be described thus: Cell cycle arrest in KB/HeLa cells by accumulation at G1 phase at 100 nM. In kind it is functional, cell-based. The note with it: Homo sapiens. The method in brief:
as §1

Assay [15] can be described thus: Cell cycle arrest in KB/HeLa cells by accumulation at S phase at 31.6 nM. The note with it: Homo sapiens. In kind it is functional, cell-based. The method, boiled down:
as §1

Assay [16] is described as follows: Cell cycle arrest in KB/HeLa cells by accumulation at G2/M phase at 0.3 nM. In kind it is functional, cell-based. The note with it: Homo sapiens. The method, boiled down:
as §1

The nature of assay [17]: Cell cycle arrest in KB/HeLa cells by accumulation at G2/M phase at 1 nM. Conditions: Homo sapiens. Format: functional, cell-based. The method in brief: as §1
Assay [18] can be described thus: Cell cycle arrest in KB/HeLa cells by accumulation at S phase at 0.3 nM. In kind it is functional, cell-based. The note with it: Homo sapiens. The method, boiled down:
as §1

A short description of assay [19]: Cell cycle arrest in KB/HeLa cells by accumulation at S phase at 0.1 nM. Format: functional, cell-based. Conditions: Homo sapiens. The method in brief: as §1
Assay [20] is described as follows: Cell cycle arrest in KB/HeLa cells by accumulation at S phase at 10 nM. Format: functional, cell-based. The note with it: Homo sapiens. The method in brief:
as §1

The nature of assay [21]: Cell cycle arrest in KB/HeLa cells by accumulation at G1 phase at 0.1 nM. In kind it is functional, cell-based. The note with it: Homo sapiens. The method in brief:
as §1

Assay [22] in a line: Cell cycle arrest in KB/HeLa cells by accumulation at G2/M phase at 316 nM. Conditions: Homo sapiens. Format: functional, cell-based. The method, boiled down:
as §1

Assay [23] in a line: Cell cycle arrest in KB/HeLa cells by accumulation at G1 phase at 10 nM. The note with it: Homo sapiens. In kind it is functional, cell-based. The method in brief:
as §1

Assay [24] is described as follows: Cell cycle arrest in KB/HeLa cells by accumulation at S phase at 1 nM. In kind it is functional, cell-based. Conditions: Homo sapiens. The method, boiled down: as §1
A short description of assay [25]: Cell cycle arrest in KB/HeLa cells by accumulation at G2/M phase at 3.16 nM. In kind it is functional, cell-based. The note with it: Homo sapiens.
Assay [26] deals with T1, Tubulin (Homo sapiens) (UniProt P68371+Q9H4B7+P0DPH7+P68366+Q13509+Q71U36+P04350+Q3ZCM7+P07437+P68363+Q9BQE3+Q6PEY2+Q13885+Q9BVA1+Q9BUF5). In words: Displacement of [3H]colchicine from tubulin by SPA assay. Format: protein-complex assay.
Assay [27] has as its system RKO. The experiment in a line: Antiproliferative activity against RKO cells with ectopic-induced p27kip1-expression by XTT assay after 48 hrs. The note with it: Homo sapiens. Format: functional, cell-based. The method in brief:
(§2)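 RKO colon adenocarcinoma cells carry an ecdysone-inducible p27kip1 vector. On day 1 they were plated with 3 µM ponasterone A (induced, 2 × 10^4 cells/well) or without it (not induced, 6 × 10^3 cells/well) and held 24 h at 37 °C. Compound or DMSO control was then added for 48 h at 37 °C, followed by a standard XTT read-out.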

Another assay deals with Tubulin (Sus scrofa, UniProt P02554+P02550). The experiment in a line: Inhibition of tubulin polymerization in porcine brain.
Assay [28] is described as follows: Antiproliferative activity against KB/HeLa cells by XTT assay after 48 hrs. In kind it is functional, cell-based. Conditions: Homo sapiens. The method, boiled down:
(§3)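 Tumour cell lines were seeded at 1 × 10^3 to 8 × 10^4 cells/well for logarithmic growth and exposed to a concentration series for 48 h. Proliferation was read as cellular metabolic activity by XTT. IC50 came from dose-response curves by nonlinear regression, with at least two replicates.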

In assay [29] the test system is RKO. In words: Antiproliferative activity against RKO cells by XTT assay after 48 hrs. In kind it is functional, cell-based. The note with it: Homo sapiens. The method, boiled down:
as §2

For the next assay, the system named is MDR. In words: Antiproliferative activity against LT12 MDR cells by XTT assay after 48 hrs. Format: functional, cell-based. The note with it: Rattus norvegicus. The method in brief: as §3
The subject of a further assay is K562. The experiment in a line: Antiproliferative activity against human K562 cell line. In kind it is functional, cell-based.
Assay [30] relates to P388. The experiment in a line: Antiproliferative activity against P388 cells by XTT assay after 48 hrs. In kind it is functional, cell-based. The note with it: Mus musculus, P388, 48 h. The method, boiled down:
as §3

Assay [31] has as its system L1210. The experiment in a line: Antiproliferative activity against L1210 cells by XTT assay after 48 hrs. Format: functional, cell-based. The note with it: Mus musculus, L1210, 48 h. The method in brief:
as §3

For the next assay, the system named is SK-OV-3. In words: Antiproliferative activity against SKOV3 cells by XTT assay after 48 hrs. Conditions: Homo sapiens, SK-OV-3, 48 h. Format: functional, cell-based. The method, boiled down: as §3
Assay [32] has as its system L1210. The experiment in a line: Antiproliferative activity against L1210 VCR cells by XTT assay after 48 hrs. In kind it is functional, cell-based. Conditions: Mus musculus, L1210, 48 h. The method, boiled down:
as §3

For the next assay, the system named is SF-268. The experiment in a line: Antiproliferative activity against SF268 cells by XTT assay after 48 hrs. Format: functional, cell-based. The note with it: Homo sapiens, SF-268, 48 h. The method in brief:
as §3

Another assay deals with NCI-H460. The experiment in a line: Antiproliferative activity against NCI-H460 cells by XTT assay after 48 hrs. Format: functional, cell-based. Conditions: Homo sapiens, NCI-H460, 48 h. The method in brief:
as §3

A short description of the next assay: cells. The note with it: Rattus norvegicus, LT12, 48 h.
Assay [33] relates to P388. In words: Antiproliferative activity against P388 ADR cells by XTT assay after 48 hrs. Format: functional, cell-based. The note with it: Mus musculus, P388, 48 h. The method in brief: as §3
Assay [34] addresses T1, Tubulin (Homo sapiens). The experiment in a line: Displacement of [3H]paclitaxel from tubulin by SPA assay. In kind it is protein-complex assay.

On to `CC[C@]1(O)C[C@H]2CN(CCc3c([nH]c4ccccc34)[C@@](C(=O)OC)(c3cc4c(cc3OC)N(C=O)[C@H]3[C@@](O)(C(=O)OC)[C@H](OC(C)=O)[C@]5(CC)C=CCN6CC[C@]43[C@@H]65)C2)C1` [VINCRISTINE], for which the Activity in assay [1] turned out to be 4.8%; in assay [3] it was 92.6%; in [4], 11.1%; in [5], 5.9%; in assay [6], 1%; in assay [7] it was 26%. Further, the Activity in [8] stood at 95.1%; in [9], 6.5%; in [10], 53.7%; in [11], 64.5%; in [12] it was 86.7%; in [13], 0.2%. For the same compound, the Activity in assay [14] was determined as 0.2%; in assay [15] it was 7.2%; in [16], 11.7%; in [17], 17.2%; in assay [18] it was 24%; in assay [19], 27.7%. Besides, the Activity came out at 13.1% in assay [20]; 61.2% in [21]; 93.8% in [22]; 0.5% in assay [23]; 28.3% in assay [24]; 65.8% in [25]. The EC50 in assay [2] worked out at 0.0024 µM.

In the case of `COc1ccc(/C=C2/c3ccccc3C(=O)c3ccsc32)c(OC)c1O`, on Tubulin (Homo sapiens) [26], the Activity amounted to 0.29 µM. Moreover, the IC50 is above 9 µM with RKO [27]; 0.5 µM on Tubulin; 0.19 µM in assay [28]; 0.04 µM in the assay on RKO [29]; 0.19 µM with MDR; 0.08 µM in the assay on K562. The IC50 was 0.14 µM in the assay with P388 [30]; 0.13 µM with L1210 [31]; 0.04 µM in the assay with SK-OV-3; 0.17 µM in the assay on L1210 [32]; 0.05 µM with SF-268; 0.28 µM in the assay with NCI-H460. Besides, the IC50 in “cells” was 0.18 µM; in the assay with P388 [33] it was 0.16 µM. Besides, the result at Tubulin (Homo sapiens) [34] was inactive.
